Rows were chosen to be rich in hits. Some 2.1% of all compounds tested hit in one or more screens of this group.
SR-BI DiI-HDL act – activators of SR-BI mediated HDL lipid uptake. AID 504775. activation, % at 12.5 µM. CHO ldlA[mSR-BI] cells, DiI-HDL uptake fluorescence, 3 h; 100 = double the neutral-control signal. actives 0.096% (n = 320,000);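 active = mean replicate activation of at least 60% and every replicate at or above 60%; inconclusive = mean or all-replicate condition met, but not both; inactive = mean below 60% and not all replicates reaching 60%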
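Test system: SR-BI-overexpressing, LDLR-lacking CHO cells; Also added: labelled HDL, 10 µg/mL; Measured by: bottom-read cell fluorescence after medium removal, ex 550/em 595 nm; Timing: 3 h uptake period with compound, 37 °C; Buffer or medium: F12, 0.5% BSA, 25 mM HEPES; Doses: single compound concentration, delivered by pin transfer.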
SR-BI DiI inh – mouse SR-BI HDL lipid transfer inhibition; inhibition, % at 12.5 µM; ldlA[mSR-BI] CHO cells, DiI-HDL uptake fluorescence, 3 h; actives 0.96% (n = 320,000);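 active = mean replicate inhibition of at least 70% and a set share of replicates each scoring 70 or more; inconclusive = meets just one of the two criteria; inactive = fails both criteria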
Target sequence (Q61009 whole entry, looked up): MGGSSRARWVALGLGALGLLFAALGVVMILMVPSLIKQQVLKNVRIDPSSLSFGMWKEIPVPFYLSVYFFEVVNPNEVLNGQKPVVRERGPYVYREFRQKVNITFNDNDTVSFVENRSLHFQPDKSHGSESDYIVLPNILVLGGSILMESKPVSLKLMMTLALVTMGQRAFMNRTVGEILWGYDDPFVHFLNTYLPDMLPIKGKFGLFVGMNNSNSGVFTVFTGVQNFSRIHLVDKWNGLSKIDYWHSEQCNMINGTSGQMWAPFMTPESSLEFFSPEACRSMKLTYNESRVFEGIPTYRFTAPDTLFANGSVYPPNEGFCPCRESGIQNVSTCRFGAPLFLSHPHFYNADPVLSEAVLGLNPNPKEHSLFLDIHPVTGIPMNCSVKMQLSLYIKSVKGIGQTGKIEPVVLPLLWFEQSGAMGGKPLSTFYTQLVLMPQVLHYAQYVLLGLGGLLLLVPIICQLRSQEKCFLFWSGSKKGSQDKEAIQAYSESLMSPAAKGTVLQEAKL
PKA-R1A activ – PKA-R1A complex activation; P00514+P68181; PKA-R1A dissociation, Cy5-IP20 fluorescence polarization; scaled: DMSO 0%, 113 µM cGMP 100%; activation, % at 11.4 µM; actives 0.083% (n = 340,000);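 active = percent activation above the mean of all tested compounds plus 3 SD, cut at about 19% in these data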;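 also: higher means more PKAc released from R1A so a rise in polarization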
dFosB act-1 – activators of mouse delta FosB homodimer. P13346. purified delta FosB, TAMRA-CDK5 oligo fluorescence polarization; percent of positive-control signal above neutral wells. activation, % at 25 µM. actives 0.99% (n = 340,000);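 active = mean activation above about 17%, with every replicate also reaching it, limit read from the data, passing the limit was not always enough; inconclusive = only one of the two conditions met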
PKA-R2B activ – activates the human PKA-R2B holoenzyme complex; PKA-R2B holoenzyme dissociation, Cy5-IP20 fluorescence polarization; R2B truncated from residue 108, S112A mutant; 0% DMSO only, 100% 113 µM cGMP; activation, % at 11.4 µM; actives 0.079% (n = 340,000); AID 504700;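 active = activation above a cutoff set at the mean over all compounds plus 3 SD, cut at about 18% in these data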;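 also: higher means more holoenzyme dissociation and a rise in polarization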
CDK5 p35 inh – blocks human CDK5/p35 kinase activity | inhibition, % at 10 µM | actives 0.01% (n = 330,000) | Q00535+Q15078 | Recombinant CDK5/p35, ADP-Glo luminescence, 60 min;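 active = highest replicate inhibition of at least 50% and at least 75% of replicates reaching 50%; inconclusive = only one of the two criteria met; inactive = both criteria failed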
dFosB act-2 – enhances mouse delta FosB homodimer binding to DNA. purified delta FosB, TAMRA-CDK5 oligo fluorescence polarization; normalised: neutral wells 0, positive control 100. activation, % at 24.9 µM. shares compounds with dFosB act-1. 2,400 tested, under 10 active;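 active = highest replicate activation at or above 34% and every replicate reaching that threshold; inconclusive = meets only one of the two criteria; inactive = meets neither criterion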;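 also: higher polarization means more probe DNA bound by delta FosB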
Each line names hits and unclear results; the compound was inactive in the other large screens (follow-up assays come after a bar, where shown).

CC1CC(C)CN(C(=S)SCc2nc(N)nc(Nc3ccccc3)n2)C1 (configuration not stated)	dFosB act-1 38 | dFosB act-2 inactive
COc1ccc(OC)c(NC(=O)CSc2nc3n[nH]c(C)c3c(=N)n2-c2cccc(Cl)c2C)c1	none
COc1ccc(S(=O)(=O)N2CCOCC2)cc1NC(=O)CCc1nc2ccccc2c(=O)[nH]1	none
COc1cc2ccccc2cc1C(=O)N(CCN(C)C)c1nc2ccc(C)cc2s1	dFosB act-1 40 | dFosB act-2 inactive
CCc1cc2cc3c(cc2nc1SCC(=O)Nc1c[nH]c(=O)[nH]c1=O)OCO3	dFosB act-1 70 (no result: SR-BI DiI-HDL act, SR-BI DiI inh) | dFosB act-2 inactive
Cc1[nH]n(C(N)=S)c(=O)c1N=Nc1cccc([N+](=O)[O-])c1C	none
COc1cc(OC)cc(C(=O)NNC(=O)CCC(=O)c2cccs2)c1	none
CN(C)CCCN(C(=O)c1ccc(Cl)s1)c1nc2cc3c(cc2s1)OCO3	dFosB act-1 18 | dFosB act-2 inactive
O=C(N/N=C/c1ccccc1)c1ccc(NC(=O)c2ccc(F)cc2)cc1	none (no result: SR-BI DiI-HDL act, SR-BI DiI inh)
CCOC(=O)c1ccc(-n2cccc2/C=C2\NC(=O)NC2=O)cc1	dFosB act-1 30 | dFosB act-2 inactive
Cc1ccc(NC(=O)Cn2c(=O)n(CCCCC(=O)NCc3ccco3)c(=O)c3ccccc32)cc1	dFosB act-1 31 | dFosB act-2 inactive
Cc1cc(C)c(NC(=O)C2CCCO2)c(C)c1NC(=O)C1CCCO1 (configuration not stated)	none (no result: SR-BI DiI-HDL act, SR-BI DiI inh)
COc1ccc(NC(=O)C2CCN(S(=O)(=O)c3ccccc3)CC2)cc1	none
CCN1CCN(c2c(C=O)c(Cl)nc3ccc(OC)cc23)CC1	dFosB act-1 27 | dFosB act-2 inactive
C/C(=N\NC(=O)c1ccc(OC2OCCOC2Oc2ccc(C(=O)N/N=C(\C)c3ccncc3)cc2)cc1)c1ccncc1 (configuration not stated)	dFosB act-1 96.7 (no result: SR-BI DiI-HDL act, SR-BI DiI inh) | dFosB act-2 inactive
COc1ccc([N+](=O)[O-])cc1NC(=O)c1ccc(Br)s1	dFosB act-1 58.7 | dFosB act-2 inactive
COc1cc2[nH]c(=O)c(C(=O)NCCCN3CCOCC3)c(O)c2cc1OC	dFosB act-1 33.1 | dFosB act-2 inactive
COc1ccc(Nc2cc(C)nc3ccc(OC)cc23)cc1	dFosB act-1 34 | dFosB act-2 inactive
O=C(Cn1cnc2c(nnn2Cc2ccccc2)c1=O)Nc1ccc2c(c1)OCCO2	dFosB act-1 30 | dFosB act-2 inactive
Cc1ccc(S(=O)(=O)N(C)C)cc1NC(=O)C(C)OC(=O)C1CCCCC1 (configuration not stated)	none
CC(C)(C)OC(=O)N[C@@H](Cc1ccccc1)c1nnc(SCC(=O)c2ccc(Cl)cc2)o1	dFosB act-1 43.8 | dFosB act-2 inactive
CN1/C(=C/C(=O)COC(=O)CN2C(=O)C3CC=CCC3C2=O)C(C)(C)c2ccccc21 (configuration not stated)	none
O=C(Nc1cnccn1)Nc1ccc(Cl)cc1Cl	dFosB act-1 34 | dFosB act-2 inactive
Cc1ccc(C(=O)N/N=C\c2ccc(OC(=O)c3cccc(F)c3)cc2)cn1	dFosB act-1 31.1 (no result: SR-BI DiI-HDL act, SR-BI DiI inh) | dFosB act-2 inactive
CCOC(=O)C1=NNC(C(=O)c2ccccc2)C1c1ccc(C)cc1 (configuration not stated)	none
OCC[C@@H]1C[C@@H](O)[C@H](O)[C@@]2(CCCCO2)O1	none
Cc1ccccc1OCC(=O)N/N=C/c1ccccn1	none
O=C(NCCN1CCCC1)c1ccc(Cn2c(=S)[nH]c3cc4c(cc3c2=O)OCO4)cc1	dFosB act-1 25 | dFosB act-2 inactive
COc1ccccc1C(=O)NC(=O)COC(=O)c1cc[n+]([O-])cc1	none
COc1ccc2c(c1)CCc1sc(NC(=O)c3ccc(C)cc3)nc1-2	none
CCCCCCCC(=O)Nc1ccc(C(=O)N/N=C/c2cccc([N+](=O)[O-])c2)cc1	SR-BI DiI inh 87, dFosB act-1 20 | dFosB act-2 inactive
N#Cc1c(N)nc(SCC(=O)NCc2ccc3c(c2)OCO3)c(C#N)c1-c1cccs1	none
O=C(NNC(=O)c1c(O)c2ccccc2[nH]c1=O)c1ccccc1Br	dFosB act-1 52 | dFosB act-2 inactive
O=c1[nH]c2cc3c(cc2cc1C(c1nnnn1Cc1ccccc1)N1CCN2CCCC2C1)OCCO3 (configuration not stated)	dFosB act-1 22 | dFosB act-2 inactive
CC(C)C(=O)Nc1ccc(S(=O)(=O)N2CCC(c3nc4ccccc4[nH]3)CC2)cc1	none
CC1=NN(c2ccc([N+](=O)[O-])cc2)C(=O)/C1=C\N(C)C	none
Cc1cccc(C)c1NC(=O)NC1(C(=O)NCC2CCCO2)CCCCC1 (configuration not stated)	none (no result: SR-BI DiI-HDL act, SR-BI DiI inh)
O=C(c1ccc(S(=O)(=O)NCc2ccco2)cc1)N1CCCC1	none
CSc1ccccc1NC(=O)Nc1cccc(Cl)c1Cl	dFosB act-1 26 | dFosB act-2 inactive
C/C(CC(=O)Nc1ccc(Cl)c(C(F)(F)F)c1)=N\NC(=O)c1ccccc1O	none
O=C(CNc1ccc2ccccc2c1)N/N=C/c1ccc([N+](=O)[O-])o1	dFosB act-1 31 | dFosB act-2 inactive
CC(OC(=O)c1cc(-c2cccnc2)nc2ccccc12)C(=O)Nc1ccc2ccccc2c1 (configuration not stated)	dFosB act-1 44 | dFosB act-2 inactive
Cc1ccccc1NC(=O)C1CCN(c2cc(-c3ccccc3)nc3ncnn23)CC1	dFosB act-1 24 | dFosB act-2 inactive
COc1ccc(-c2cc(=O)oc3c(C)c(OC(C)C(=O)Nc4ccc(CN5CCOCC5)cc4)ccc23)cc1 (configuration not stated)	dFosB act-1 43.1 | dFosB act-2 inactive
CN(C)S(=O)(=O)c1ccc(C(=O)OCC(=O)c2ccc3c(c2)NC(=O)CO3)cc1	dFosB act-1 27.2 | dFosB act-2 inactive
COc1ccc(C(=O)Nc2ccc(NC(=O)c3ccco3)cc2)cc1	dFosB act-1 51.0 (no result: SR-BI DiI-HDL act, SR-BI DiI inh) | dFosB act-2 inactive
CCOc1ccc(/C=N/NC(=O)c2nnn(-c3nonc3N)c2COc2ccc(F)cc2)cc1	dFosB act-1 40 | dFosB act-2 inactive
CCn1c(SCC(=O)Nc2ncc(C(F)(F)F)cc2Cl)nnc1-c1cccc(C)c1	none

From PubChem BioAssay
